Test results published in ChEMBL document CHEMBL1131473, “A novel class of orally active non-peptide bradykinin B2 receptor antagonists. 1. Construction of the basic framework” (J Med Chem, 1998).

Experiments:
[1] = target: T1, B2 bradykinin receptor (Cavia porcellus, UniProt O70526); experiment: In vitro for inhibition of specific binding of [3H]BK (0.06 nM) to bradykinin receptor B2 in guinea pig ileum membrane preparations.; type: cell membranes
T1 sequence (O70526 whole entry): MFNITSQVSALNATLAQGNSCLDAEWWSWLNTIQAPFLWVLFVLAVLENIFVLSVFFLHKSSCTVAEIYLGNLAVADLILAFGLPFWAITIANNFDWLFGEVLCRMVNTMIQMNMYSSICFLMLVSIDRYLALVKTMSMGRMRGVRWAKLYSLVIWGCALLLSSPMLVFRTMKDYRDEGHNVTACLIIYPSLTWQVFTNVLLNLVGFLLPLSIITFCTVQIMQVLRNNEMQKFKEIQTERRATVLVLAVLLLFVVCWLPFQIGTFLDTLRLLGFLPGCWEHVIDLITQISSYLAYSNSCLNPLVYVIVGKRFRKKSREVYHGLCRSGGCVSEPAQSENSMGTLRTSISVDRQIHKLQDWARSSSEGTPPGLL
Method in brief: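 Ileal membranes from male Hartley guinea pigs, prepared in TES/1,10-phenanthroline pH 6.8 by 1000g then 100000g spins. Assay buffer held bacitracin, DTT, 1 μM captopril and 0.1% BSA. Membranes (0.2 mg protein/mL) incubated with [3H]BK (final 0.06 nM) and varying compound concentrations for 60 min at room temperature. Bound ligand filtered on GF/B and counted by scintillation; nonspecific binding taken with 1 μM unlabeled BK.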

[2] = Compound at a dose of 10 mg/kg was orally administered to rats and Bioavailability was reported; type: ADME, organism-based; conditions: rat, in vivo, po, read-out: BA
Method in brief: (§1)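 Male Sprague-Dawley rats (3), starved overnight, given compound orally in 0.5% methocel (0.5 mL/100 g). Femoral-artery blood sampled at 0, 0.5, 1, 2, 4 and 6 h. Intravenous arm used a DMSO solution into the femoral vein, sampled 0 min–6 h. Plasma extracted with CHCl3, dried, reconstituted in MeOH and quantified by HPLC peak area against spiked time-0 plasma standards.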

[3] = system: Cavia porcellus; experiment: In vivo functional antagonistic activity against BK-induced bronchoconstriction in guinea pigs at an oral dose of 1 mg/kg.
Method in brief: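 Male Hartley guinea pigs (470-750 g), fasted, anesthetized with pentobarbital (30 mg/kg ip), ventilated, given alcuronium iv and propranolol sc. BK (5 μg/kg iv) raised pulmonary insufflation pressure, measured by modified Konzett–Rössler. Compound in 0.5% methylcellulose, or vehicle, was given by oesophageal cannula. BK was repeated 30 min later. Response expressed as ΔPIP after drug over ΔPIP before drug ×100; Student's t-test vs control.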

[4] = Compound at a dose of 10 mg/kg was orally administered to rats and Half-life value was reported; type: ADME, organism-based; design: dose 10 mg/kg, route oral; conditions: rat, in vivo, po; method in brief: as §1
[5] = Compound at a dose of 10 mg/kg was orally administered to rats and Area under curve was reported; type: ADME, organism-based; design: dose 10 mg/kg, route oral; conditions: rat, in vivo, po; method in brief: as §1
[6] = Compound at a dose of 10 mg/kg was orally administered to rats and maximum plasma concentration was reported; type: ADME, organism-based; design: dose 10 mg/kg, route oral; conditions: rat, po; method in brief: as §1

## Cc1cn2cccc(OCc3c(Cl)cccc3Cl)c2n1
[1]
  IC50: 4500 nM

## CC(=O)N(C)c1c(Cl)cc(Cl)c(COc2cccn3c(Br)c(C)nc23)c1Cl
[1]
  IC50: 420 nM

## Cc1nc2c(OCc3c(Cl)ccc([N+](=O)[O-])c3Cl)cccn2c1Br
[1]
  IC50: 42 nM

## Cc1nc2c(OCc3c(Cl)cccc3Cl)cccn2c1Cl
[1]
  IC50: 200 nM

## CCNC(=O)NCC(=O)N(C)c1ccc(Cl)c(COc2cccn3c(Br)c(C)nc23)c1Cl
[2]
  bioavailability: 75%
[3]
  inhibition in vivo at 1 mg/kg: 57.2%
[4]
  half-life: 30 min
[5]
  AUC: 58900 ng·h/mL
[1]
  IC50: 9 nM
[6]
  Cmax: 52600 ng/mL

## CCc1cn2cccc(OCc3c(Cl)cccc3Cl)c2n1
[1]
  IC50: 10000 nM

## Cc1nc2c(C(=O)Oc3c(Cl)cccc3Cl)cccn2c1Br
[1]
  IC50: > 100000 nM

## Cc1nc2c(OCc3c(F)cccc3F)cccn2c1Cl
[1]
  IC50: 1800 nM

## Cc1nc2c(OCc3c(Br)cccc3Br)cccn2c1Cl
[1]
  IC50: 1700 nM

## CC(=O)N(C)CC(=O)N(C)c1ccc(Cl)c(COc2cccn3c(Br)c(C)nc23)c1Cl
[1]
  IC50: 1600 nM

## Cc1nc2c(/C=C/c3c(Cl)cccc3Cl)cccn2c1Br
[1]
  IC50: > 100000 nM

## Cc1nc2c(NCc3c(Cl)cccc3Cl)cccn2c1Cl
[1]
  IC50: 1200 nM

## CC(=O)NCCC(=O)N(C)c1ccc(Cl)c(COc2cccn3c(Br)c(C)nc23)c1Cl
[1]
  IC50: 810 nM

## CNC(=O)N(C)c1ccc(Cl)c(COc2cccn3c(Br)c(C)nc23)c1Cl
[1]
  IC50: 350 nM

## CCn1c(C)cc(C#N)c1-c1ccc(COc2cc(C)nc3ccccc23)cc1
[1]
  IC50: 31000 nM

## CC(=O)N(C)c1ccc(Cl)c(COc2cccn3c(Br)c(C)nc23)c1Cl
[1]
  IC50: 54 nM

## Cc1nc2c(NC(=O)c3c(Cl)cccc3Cl)cccn2c1Cl
[1]
  IC50: > 100000 nM

## FC(F)(F)c1cn2cccc(OCc3c(Cl)cccc3Cl)c2n1
[1]
  IC50: > 100000 nM

## Cc1nc2c(OCc3c(Cl)ccc(N)c3Cl)cccn2c1Br
[1]
  IC50: 1500 nM

## CCC(=O)NCC(=O)N(C)c1ccc(Cl)c(COc2cccn3c(Br)c(C)nc23)c1Cl
[3]
  inhibition in vivo at 1 mg/kg: 48.4%
[1]
  IC50: 19 nM

## Cc1nc2c(OCc3c(Cl)ccc(N(C)C(=O)CNS(C)(=O)=O)c3Cl)cccn2c1Br
[3]
  inhibition in vivo at 1 mg/kg: 48.4%
[1]
  IC50: 580 nM

## CCCNC(=O)NCC(=O)N(C)c1ccc(Cl)c(COc2cccn3c(Br)c(C)nc23)c1Cl
[3]
  inhibition in vivo at 1 mg/kg: 62.4%
[1]
  IC50: 26 nM

## CCCCC(=O)NCC(=O)N(C)c1ccc(Cl)c(COc2cccn3c(Br)c(C)nc23)c1Cl
[3]
  inhibition in vivo at 1 mg/kg: 29.7%
[1]
  IC50: 7.8 nM

## CNC(=O)NCC(=O)N(C)c1ccc(Cl)c(COc2cccn3c(Br)c(C)nc23)c1Cl
[3]
  inhibition in vivo at 1 mg/kg: 41.5%
[1]
  IC50: 46 nM

## CC(=O)NCC(=O)N(C)c1ccc(Cl)c(COc2cccn3c(Br)c(C)nc23)c1Cl.Cl
[3]
  inhibition in vivo at 1 mg/kg: 62.3%
[4]
  half-life: 25.2 min
[5]
  AUC: 3150 ng·h/mL
[1]
  IC50: 16 nM
[6]
  Cmax: 3640 ng/mL
